Data set [1] deals with L. infantum promastigotes. In words: Nitrite concentration by Griess test, L. infantum promastigote culture. The format is cell-based. Particulars: 5 days, 25, 50 and 100 μM. The method in brief: (§1)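 L. infantum promastigote or T. cruzi epimastigote cultures (5 × 10^6 parasites/well) were incubated 5 days with test compound at 25, 50 and 100 μM, with untreated wells as controls. Supernatants were mixed with 1% sulfanilamide in 50% acetic acid, then after 15 min with 1% N-naphthylethylenediamine in 50% acetic acid, and read at 540 nm. Nitrite (μM) was taken from a sodium nitrite standard curve (detection limit 1.56 μM). Run in triplicate.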

For the next data set, the system named is T. cruzi epimastigotes. In words: Nitrite concentration by Griess test, T. cruzi epimastigote culture. The format is cell-based. Particulars: 5 days, 25, 50 and 100 μM. The gist of the method:
as §1
A general note: Griess reagent forms a coloured azo dye with nitrite.

For the next data set, the system named is J774.1A macrophages. In words: Cytotoxicity on J774.1A macrophages. The class given is cell-based. Particulars: read-out: J774.1A macrophage, CC50; 48 h, MTT. The method in brief:
(§2)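 Peritoneal or J774.1A macrophages were grown in DMEM with 10% heat-inactivated FBS, L-glutamine and penicillin/streptomycin. Cells were seeded at 5 × 10^4 cells/well for 24 h at 37 °C, 5% CO2, then given test compound at 10–100 μM (from 25,000 μM DMSO stock) for 48 h. MTT (0.4 mg/mL, 4 h, 37 °C) was dissolved in DMSO and read at 570 nm. Cytotoxicity was expressed relative to negative controls. At least three experiments.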

For a further data set, the system named is peritoneal macrophages. As to the kind of experiment: Cytotoxicity on primary peritoneal macrophages. The format is cell-based, mouse. Particulars: read-out: peritoneal macrophage, CC50; 48 h, MTT. The method in brief: as §2
The subject of data set [2] is epimastigotes of T. cruzi. As to the kind of experiment: In vitro anti-T. cruzi evaluation on epimastigotes. The conditions noted are these: for S.I.T.cruzi (selectivity index), column epimastigote, IC50 (μM) T. cruzi (S.I.T.cruzi): CC50 (J774.1A) / IC50 of epimastigotes (T. cruzi); for IC50 / inhibition at 25 µM: Trypanosoma cruzi; for IC50: 120 h, read-out: epimastigote, IC50 T. cruzi; for inhibition at 25 µM: read-out: epimastigote, PGI (percentage growth inhibition) T. cruzi, determined at 25 μM. The format is cell-based, T. cruzi (CL Brener clone). The method in brief: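 Turbidity (A595) was read at day 0 and day 5. PGI was calculated relative to untreated controls, with single-point PGI at 25 μM. IC50 is the concentration […]. At least three experiments.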

For data set [3], the system named is promastigotes of L. infantum. As to the kind of experiment: In vitro growth inhibition of L. infantum promastigotes. The class given is cell-based, Leishmania infantum (MHOM MA67I7MAP263). The conditions noted are these: for IC50 / inhibition at 25 µM: Leishmania infantum; for IC50 / promastigote, IC50 L. infantum: 72 h; for IC50: read-out: promastigote, IC50 L. infantum; for inhibition at 25 µM: read-out: promastigote, PGI (percentage growth inhibition) L. infantum; for promastigote, IC50 L. infantum: promastigotes, MTT. The gist of the method:
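L. infantum MHOM MA67I7MAP263 promastigotes at 2 × 10^6 parasites/mL were exposed to 0.5–25 μM test compound for 72 h at 25 °C. Dilutions came from a 3000 μM DMSO stock, with final DMSO ≤1%. MTT (0.4 mg/mL) was added for 4 h at 37 °C, formazan was dissolved in DMSO and read at 570 nm. Inhibition was calculated against untreated controls. At least three experiments, mean ± SD.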

Data set [4] has as its system amastigotes of L. braziliensis. In words: Ex vivo antiamastigote activity of L. braziliensis. The format is cell-based, L. braziliensis (MHOM/BZ/82/M2903). The conditions noted are these: for S.I.Leishmania (selectivity index): CC50 (peritoneal macrophage) / IC50 (amastigotes of L. braziliensis); for IC50: Leishmania braziliensis, 48 h, read-out: amastigote, IC50 L. braziliensis. The gist of the method:
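L. braziliensis MHOM/BZ/82/M2903 amastigotes were taken from footpad lesions of infected BALB/c mice. Macrophages were removed by brief centrifugation (3000 rpm, 2–3 min). Amastigotes were kept at 37 °C, pH 5.5, in supplemented M199 with 10% FCS. At 2 × 10^6/mL they were exposed to 1.0–50.0 μM test compound (controls 1% DMSO). At 48 h parasites were counted in a Neubauer chamber against untreated controls. S.I. = peritoneal macrophage CC50 / amastigote IC50.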

The test system of data set [5] is promastigotes of L. braziliensis. As to the kind of experiment: In vitro growth inhibition of L. braziliensis promastigotes. The format is cell-based, Leishmania (V) braziliensis (MHOM/BR/75/M2903). Particulars: for IC50: read-out: promastigote, IC50 L. braziliensis; for inhibition at 25 µM: read-out: promastigote, PGI (percentage growth inhibition) L. braziliensis.

Data set [6] is described as follows: Cytotoxicity on primary peritoneal macrophages. The format is cell-based, mouse. Particulars: mouse, primary peritoneal macrophages, peritoneal macrophage, CC50, 48 h, MTT. The method in brief: as §2
The nature of data set [7]: Solubility, qualitative remarks. The conditions noted are these: qualitative remark. The format is physicochemical.
The subject of data set [8] is epimastigotes of T. cruzi. In words: Antifolate activity: IC50 on T. cruzi epimastigotes with and without folic acid. The format is cell-based. Particulars: presence vs absence of D,L-folic acid. The method in brief: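 T. cruzi epimastigotes were treated with test compound with or without D,L-folic acid, following the epimastigote turbidimetric viability protocol (120 h, 25 °C, A595). IC50 was determined in each condition and compared.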

The nature of data set [9]: Cytotoxicity on J774.1A macrophages. The format is cell-based. Particulars: mouse, J774.1A macrophages, J774.1A macrophage, CC50, 48 h, MTT. The method in brief: as §2
The subject of data set [10] is promastigotes of L. infantum. As to the kind of experiment: Effect of metal cations on IC50 on L. infantum promastigotes. The class given is cell-based. The conditions noted are these: Leishmania parasites, metal cation at 1 μM. The method in brief: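 L. infantum promastigotes were treated with test compound alone or with a metal cation (Fe3+, Cu2+ or Zn2+) at 1 μM, following the promastigote MTT viability protocol. IC50 was determined with and without the cation and compared.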

For data set [11], the system named is Salmonella typhimurium TA 98 strain. In words: Mutagenicity Ames test. The format is cell-based. Particulars: dose 20.0 μg/plate.
Data set [12] has as its system promastigotes of L. infantum. The format is cell-based. Particulars: presence vs absence of D,L-folic acid. The method in brief:
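L. infantum promastigotes were treated with test compound with or without D,L-folic acid, following the promastigote MTT viability protocol (72 h, 25 °C, formazan read at 570 nm). IC50 was determined in each condition and compared.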

Broadly, the CC50 is the concentration giving 50% cytotoxicity. As a reminder, the IC50 is the point on the concentration scale where inhibition reaches its midpoint. The inhibition is the change of the read-out against control, counted positive when it falls.

Where two headings read alike, the source gives them in different places. Bounds are passed on as bounds.

As to `O=c1[nH]c(-c2ccc(Cl)cc2)nc2ccccc12` [2-(4-chlorophenyl)quinazolin-4(3H)-one, reference compound], the “nitrite ion production (Griess test)” value (in data set [1]; with T. cruzi epimastigotes) was “No production was detected” in each case.

On to `NNc1nc(-c2ccccc2)nc2ccccc12` [3a, (Z)-1-(2-phenylquinazolin-4(3H)-ylidene)hydrazine], for which the CC50 in the data set on J774.1A macrophages worked out at 90.2 ± 4.32 µM; in the data set on peritoneal macrophages, 61 ± 2.34 µM. Further, the “S.I.T.cruzi (selectivity index), column epimastigote, IC50 (μM) T. cruzi (S.I.T.cruzi)” value (“S.I.T.cruzi (selectivity index)” for short) in [2] is given as less than 3.6. Also, the IC50 is more than 25 µM in [2], 12.7 ± 0.74 µM in data set [3], 8.26 ± 0.45 µM in [4] and 4.53 ± 0.23 µM in data set [5] (Leishmania braziliensis). Moreover, the “S.I.Leishmania (selectivity index)” value in data set [4] is 7.4.

The compound `NNc1nc(-c2ccc(F)cc2)nc2ccccc12` [3b, (Z)-1-(2-(4-fluorophenyl)quinazolin-4(3H)-ylidene)hydrazine] registered a CC50 at 48 h in [6] of more than 100 µM. Also, the “S.I.T.cruzi (selectivity index)” value in data set [2] is more than 6.7. Moreover, the IC50 was 17.9 ± 1.21 µM in data set [2], 5.01 ± 0.31 µM in data set [3], 7.41 ± 0.39 µM in data set [4] and 3.85 ± 0.17 µM in data set [5] (Leishmania braziliensis). Moreover, the solubility in culture entry in [7] is reported as “appreciable solubility”.

For `NNc1nc(-c2ccc(Br)cc2)nc2ccccc12` [3d, (Z)-1-(2-(4-bromophenyl)quinazolin-4(3H)-ylidene)hydrazine], the CC50 in the data set on J774.1A macrophages is 78.6 ± 3.99 µM; in the data set on peritoneal macrophages it was 78 ± 3.89 µM. The “change of IC50 on addition of folic acid (FA)” value (from here on “change of IC50 … (FA)”) in data set [8] is listed as “Increasing IC50 values by about twofold”. The “S.I.T.cruzi (selectivity index)” value in data set [2] is recorded as 5.5. Also, the IC50 in [2] was found to be 14.3 ± 0.87 µM; in data set [3] it was 2.13 ± 0.12 µM; in [4] it was 12.7 ± 0.78 µM; in data set [5] (Leishmania braziliensis) it was 6.2 ± 0.38 µM. In addition, in [4], the “S.I.Leishmania (selectivity index)” value stood at 6.2.

Turning to `Cc1ccc(-c2nc3ccccc3/c(=N/N)[nH]2)cc1` [3e, (Z)-1-(2-(4-Methylphenyl)quinazolin-4(3H)-ylidene)hydrazine], the CC50 at 48 h in data set [9] stood at 115 ± 5.43 µM; in data set [6], 84.8 ± 3.67 µM. Besides, in [8], the “change of IC50 … (FA)” value was “Increasing IC50 values by about twofold”. The “change of IC50 in the presence of Cu2+” value in data set [10] is “increase in IC50 values”. Moreover, the “S.I.T.cruzi (selectivity index)” value in data set [2] came out at 6.4. Further, the IC50 in data set [2] stood at 18 ± 1.11 µM; in [3], 1.2 ± 0.08 µM; in data set [4], 14 ± 0.89 µM; in data set [5] (Leishmania braziliensis) it was 10.1 ± 0.48 µM. Also, the “S.I.Leishmania (selectivity index)” value in [4] is reported as 6.1.

`NNc1nc(-c2cccc(Cl)c2)nc2ccccc12` [3f, (Z)-1-(2-(3-chlorophenyl)quinazolin-4(3H)-ylidene)hydrazine]: in the data set with J774.1A macrophages, the CC50 is more than 120 µM. For the same compound, the CC50 at 48 h in [6] is more than 100 µM. Besides, the “S.I.T.cruzi (selectivity index)” value in [2] is “no active”. Besides, the IC50 in [2] was more than 25 µM; in [3] it was 4.55 ± 0.29 µM; in data set [4] it was 8.43 ± 0.51 µM; in data set [5] (Leishmania braziliensis), 5.63 ± 0.36 µM. In addition, the solubility in culture entry in data set [7] is given as “appreciable solubility”.

For `N/N=c1\[nH]c(-c2cccc(Br)c2)nc2ccccc12` [3g, (Z)-1-(2-(3-bromophenyl)quinazolin-4(3H)-ylidene)hydrazine], the values for the IC50 in data set [2], in data set [3] and in [5] (Leishmania braziliensis) were more than 25 µM, 21.1 ± 1.21 µM and more than 25 µM, respectively. The inhibition at 25 µM in data set [5] (Leishmania braziliensis) stood at 27.3%.

Turning to `COc1cccc(-c2nc3ccccc3/c(=N/N)[nH]2)c1` [3h, (Z)-1-(2-(3-Methoxyphenyl)quinazolin-4(3H)-ylidene)hydrazine], in [2], the IC50 is more than 25 µM and the inhibition at 25 µM worked out at 10.1%. For the same compound, in data set [3], the IC50 is more than 25 µM; the inhibition at 25 µM came to 47.2%; the “promastigote, IC50 L. infantum” value is “inactive”. For the same compound, the IC50 in [5] (Leishmania braziliensis) was 12.2 ± 0.76 µM.

As to `COc1ccccc1-c1nc2ccccc2/c(=N/N)[nH]1` [3i, (Z)-1-(2-(2-Methoxyphenyl)quinazolin-4(3H)-ylidene)hydrazine], the IC50 in [2], in data set [3] and in data set [5] (Leishmania braziliensis) was more than 25 µM in each case. Besides, the inhibition at 25 µM in data set [2] was determined as 11.9%; in [3] it was 28.3%; in data set [5] (Leishmania braziliensis) it was 49.2%. In addition, in data set [7], the solubility entry is “poor solubilities”. Also, the “promastigote, IC50 L. infantum” value in data set [3] was “did not show activity”. In data set [5] (promastigotes), the “promastigote, IC50 L. braziliensis” value is given as “did not show activity”.

Consider `N/N=c1\[nH]c(-c2ccco2)nc2ccccc12` [3k], for which the IC50 in [2] was more than 25 µM; in data set [3], 14 ± 0.91 µM; in data set [5] (Leishmania braziliensis), more than 25 µM. For the same compound, the inhibition at 25 µM in data set [2] was 8.56%; in data set [5] (Leishmania braziliensis), 46.6%.

In the case of `Nc1ccc([N+](=O)[O-])cc1N` [NPD, 4-nitro-o-phenylenediamine, reference compound], in data set [11], the revertants number is on record as 394.0 ± 10.

Take `CNC[C@H](O)[C@@H](O)[C@H](O)[C@H](O)CO.[O]=[Sb](=[O])[OH]` [glucantime, reference compound]: in the data set on peritoneal macrophages, the CC50 came to 138 ± 10.1 µM. Moreover, the “S.I.Leishmania (selectivity index)” value in data set [4] amounted to 11.3. Besides, the IC50 in [5] (promastigotes) worked out at 32 ± 1.78 µM.

On to `CCCCCCCCCCCCCCCCOP(=O)([O-])OCC[N+](C)(C)C` [miltefosine, reference compound], for which the figures for the CC50 at 48 h in data set [9] and in [6] were 72.3 ± 3.45 µM and 67.8 ± 3.11 µM, respectively. Further, in [12], the “change of IC50 … (FA)” value is listed as “not affected”. Moreover, the IC50 in [3] worked out at 10.6 ± 0.46 µM; in [4], 21.2 ± 1.13 µM; in [5] (Leishmania braziliensis) it was 8.78 ± 0.41 µM. The “S.I.Leishmania (selectivity index)” value in data set [4] came out at 3.2.

The record behind these values is PMC9773939 (ACS Omega, 2022).
